# In ChEMBL document CHEMBL4513216, “Probing the Open Global Health Chemical Diversity Library for Multistage-Active Starting Points for Next-Generation Antimalarials” (ACS Infect Dis, 2020):
# Experiment: Toxicity liver stage against HepG2, at 10uM
# Assay type: cell-based
# Set-up: test concentration 10 uM, cell line HepG2-A16-CD81EGFP
# Conditions: human, HepG2-A16-CD81EGFP cells; read-out: INHIBITION
# Outline: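 Uninfected HepG2-A16-CD81EGFP cells, 3 × 10^3 per well, 1536-well, plated on prespotted compound at 10 μM final, parasite-free screening media added to match infected plates; puromycin 10 μM positive, DMSO 0.5% negative; run in parallel with 48 h PbLuc assay at 37 °C, 5% CO2; viability by CellTiter-Glo luminescence, normalized to controls.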
row,Structure (SMILES),cytotoxicity at 10 µM [%]
1,Cc1cc(N(Cc2ccccc2F)C2CC2)n2nc(C(F)(F)F)nc2n1,0.43
2,O=C(CSCc1ccncc1)NCC1CCN(C2CC2)C1 (configuration not stated),0.224
3,Cc1ccc(OCC(=O)NC2(C#N)CCSCC2)cc1C,5.7
4,CCOc1ccc(SCCNS(=O)(=O)CC)cc1,2.71
5,COc1cccc(Cn2cccc(C#N)c2=O)c1,11.3
6,O=C(NCCSc1ccccc1F)NCc1cccnc1,-5.31
7,COc1cccc(CCCNC(=O)N2CCC(O)(C(F)(F)F)C2)c1 (configuration not stated),-4.25
8,CCc1ncncc1C(=O)NCCNc1ncnc2sccc12,-5.68
9,Cc1nc(CCNC(=O)NCC(O)c2cccc(Cl)c2)cs1 (configuration not stated),14
10,CC(NC(N)=O)C(=O)NCc1ccnc(Oc2ccc(F)cc2)c1 (configuration not stated),8.26
11,CC(C)N1CCN(S(=O)(=O)c2ncn(C)c2Cl)CC1,13.9
12,Cn1ncnc1CNC(=O)N(CCCO)C1CCc2ccccc21 (configuration not stated),-5.95
13,COc1ccc(Nc2ccc(C#N)cn2)cc1N1CCCC1=O,10.1
14,CN(C)S(=O)(=O)c1ccc2c(c1)N(Cc1nccn1C)CCC2,2.26
15,Cc1ncsc1C(=O)OCCN1CCCc2ccccc21,2.42
16,COc1cc(C)nc(N2CCN(Cc3nccn3C)CC2)n1,-1.8
17,CC(=O)N[C@@H]1CN(Cc2ccccc2C#N)C[C@H]1c1ccc(C)cc1,-4.27
18,Cc1nc(C)n(CCCNc2ncnc(C)c2C)n1,-1.74
19,Cc1cc(-n2nc(C)nc2-c2cn(CCN)nn2)ccn1,7.55
20,CCNc1ncc(C(=O)NCC2OCCc3ccccc32)cn1 (configuration not stated),-53.1
21,CC1CCCCN1C1CN(C(=O)c2sccc2S(N)(=O)=O)C1 (configuration not stated),-1.45
22,COC(C)(C)Cn1ccnc1-c1cccc(C(C)N(C)C)c1 (configuration not stated),-3.59
23,CCc1nc(N)nc(NCCC(=O)NC2CCCCC2)c1C,-38.9
24,CN1[C@@H](c2ccccc2)[C@@H](C(=O)NCC2CCOCC2)C[C@@]1(C)C(=O)O,-40.4

row,Structure (SMILES),cytotoxicity at 10 µM [%]
1,Nc1nc2c(c(N3CCCC3)n1)CCN(Cc1ccccn1)CC2,-35.3
2,CCn1c(CC2CCN(C(=O)c3cc(C(C)C)n[nH]3)CC2)n[nH]c1=O,-44.4
3,CC[C@@]1(O)CCN(C(=O)c2ccc(OC(F)F)cc2)C[C@H]1O,6.2
4,Cn1ncc(CN2CCc3onc(-c4cccc(F)c4)c3C2)c1C1CC1,1.31
5,COCCC(=O)N1Cc2cnc(Cc3ccc(OC)cc3)nc2C1,-0.641
6,O=C(Cn1cccnc1=O)NC(Cc1ccsc1)c1ccccn1 (configuration not stated),-5.66
7,CN1CCN(C2CCN(CCOc3ccc(C#N)cc3)CC2)C1=O,-1.03
8,c1cc2n(n1)CC(CNCc1ccc(OC3CCCC3)nc1)CN2 (configuration not stated),-5.17
9,CC(NC(=O)Cn1cccn1)c1ccc2c(c1)OCCO2 (configuration not stated),-2.23
10,c1ccc(-n2cc(CNCC3CCCN3c3cccnn3)cn2)cc1 (configuration not stated),-8.85
11,Cn1ccnc1CN1CCCN(C(=O)c2ccc3c(c2)OCO3)CC1,-6.61
12,c1ccc(-n2cc(CNC3CCc4ncnn4C3)nn2)cc1 (configuration not stated),-4.01
13,Cc1nc(CN2CCN(C(=O)NC(C)c3cccnc3)CC2)cs1 (configuration not stated),-10.4
14,Cc1nc(C)c(CN2CCOC(CNc3cccnn3)C2)s1 (configuration not stated),-1.71
15,CCc1nc(CN2CCOC(CNc3cccnn3)C2)cs1 (configuration not stated),-11
16,O=C(CCCOc1ccc(F)cc1F)N1CCCC1Cn1cccn1 (configuration not stated),-5.67
17,Cc1nc(CN2CCc3nn(C(C)C)c(=O)cc3C2)oc1C,-7.52
18,COc1ccccc1CC(=O)N1CCC(NCc2cccnc2)CC1,-5.7
19,CC(C)Cc1noc(CN2CCCC(Cn3cncn3)C2)n1 (configuration not stated),-2.6
20,CCCC(=O)N1CCC(O)(Cn2c(CC)nc3ccccc3c2=O)CC1,-2.03
21,COc1ccc(CNCc2ccnc(N3CCCC3)c2)c(OC)c1,3.45
22,O=C(C1=CCCC1)N1CCC2(CC1)CC(Oc1cccnc1)CO2 (configuration not stated),-1.58
23,CCC(C)Oc1ccccc1Cn1cc2[nH]cccc-2c1=O (configuration not stated),-0.0261
